One data set addresses Cytochrome P450 2D6 (Homo sapiens, UniProt P10635). Nature of the data set: Inhibition of CYP2D6 (unknown origin). The class given is ADME.
Data set [1] is described as follows: Protein binding in human plasma assessed as bound fraction. The class given is ADME, cell-free.
Data set [2] in a line: Microsomal stability in rat liver microsomes assessed as half life. The data set is classed as ADME, Microsome.
Data set [3] has as its system Mus musculus. The data set is described as follows: Antiallodynic activity in CCI surgery neuropathic pain Hsd:ICR mouse model assessed as reversal of mechano-allodynia by measuring paw withdrawal threshold at 10 micromol/kg,po and measured at 1 hrs by von frey test. The settings on record: dose 10.0 µmol/kg. The class given is functional, organism-based. Put shortly: (§1)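 CCI neuropathic pain in adult male CD-1 mice. Single oral gavage dose of 10 μmol/kg on day 7 post-surgery. Vehicle 5% DMSO + 10% (Kolliphor HS 15:DMSO 5:95) in 0.5% methylcellulose, 0.2 mL. Von Frey paw withdrawal threshold on both hindpaws. Mean ± SD; two-way ANOVA with Dunnett's test.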

The subject of another data set is HepG2. The data set is described as follows: Cytotoxicity in human HepG2 cells assessed as reduction in cell viability. The class given is toxicity, cell-based.
Data set [4] in a line: Stability in human plasma assessed as parent compound remaining at 1 uM and measured at 120 mins by LC-MS/MS analysis. The settings on record: 2 h. The class given is ADME, cell-free. In outline: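 Plasma from human, rat and mouse; percent parent remaining at 120 min.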
Data set [5] concerns the target T1, P2Y purinoceptor 14 (Homo sapiens, UniProt Q15391).
T1 sequence (Q15391 whole entry): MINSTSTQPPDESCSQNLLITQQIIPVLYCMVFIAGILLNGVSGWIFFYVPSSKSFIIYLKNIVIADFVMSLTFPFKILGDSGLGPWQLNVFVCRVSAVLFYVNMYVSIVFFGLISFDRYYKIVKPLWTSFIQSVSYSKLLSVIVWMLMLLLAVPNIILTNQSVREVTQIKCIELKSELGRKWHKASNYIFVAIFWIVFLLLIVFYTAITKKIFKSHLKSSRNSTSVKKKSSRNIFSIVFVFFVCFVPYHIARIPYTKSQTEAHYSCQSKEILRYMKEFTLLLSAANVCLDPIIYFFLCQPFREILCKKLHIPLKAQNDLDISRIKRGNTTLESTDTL
The data set is described as follows: Displacement of fluorescent tracer 4-(4-(1-(4-(1-(6-(3-carboxylato-4-(3-iminio-3H-xanthen-9-yl)benzamido)hexyl)-4,5-dihydro-1H-pyrrol-3-yl)butyl)piperidin-1-ium-4-yl)phenyl)-7-(4-(trifluoromethyl)phenyl)-2-naphthoate from human P2Y14R stably expressed in CHO cells by flow cytometry. The data set is classed as cell-based. Put shortly: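 Whole-cell competitive binding: CHO cells expressing hP2Y14R (or HEK-293 cells expressing mP2Y14R) incubated with AlexaFluor488-labelled antagonist tracer at 20 nM.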
A general note: A flow cytometer gives signals particle by particle.

Data set [6] addresses Voltage-gated inwardly rectifying potassium channel KCNH2 (Homo sapiens, UniProt Q12809). The data set is described as follows: Inhibition of human ERG stably expressed in human HEK293 cells incubated for 2 hrs by TAMRA based fuorescence polarization assay. The data set is classed as toxicity, cell-based. Put shortly: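 hERG inhibition measured in a fluorescent dye-binding assay.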

A short description of data set [7]: Protein binding in rat plasma assessed as bound fraction. The class given is ADME, cell-free.
In data set [8] the test system is Mus musculus. Nature of the data set: Antiallodynic activity in CCI surgery neuropathic pain Hsd:ICR mouse model assessed as reversal of mechano-allodynia by measuring paw withdrawal threshold at 10 micromol/kg,po and measured upto 6 hrs by von frey test. The data set is classed as functional, organism-based. The settings on record: dose 10.0 µmol/kg. In outline:
as §1

For another data set, the target named is Cytochrome P450 2C19 (Homo sapiens, UniProt P33261). The data set is described as follows: Inhibition of CYP2C19 (unknown origin). The data set is classed as ADME.
Chain of Cytochrome P450 2C19 (P33261 whole entry): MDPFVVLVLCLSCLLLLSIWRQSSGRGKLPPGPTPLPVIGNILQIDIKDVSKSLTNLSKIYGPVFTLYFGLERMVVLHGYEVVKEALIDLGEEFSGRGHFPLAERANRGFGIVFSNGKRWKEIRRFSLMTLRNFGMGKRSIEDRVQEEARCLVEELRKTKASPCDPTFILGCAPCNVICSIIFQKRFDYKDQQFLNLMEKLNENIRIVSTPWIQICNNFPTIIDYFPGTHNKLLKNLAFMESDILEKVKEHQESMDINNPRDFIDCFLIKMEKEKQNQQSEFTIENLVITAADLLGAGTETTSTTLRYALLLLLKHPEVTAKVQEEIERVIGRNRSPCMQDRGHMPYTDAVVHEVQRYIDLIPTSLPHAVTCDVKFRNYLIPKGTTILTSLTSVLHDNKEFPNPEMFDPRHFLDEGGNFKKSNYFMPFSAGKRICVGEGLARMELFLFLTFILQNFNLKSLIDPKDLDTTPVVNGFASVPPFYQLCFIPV
Data set [9] in a line: Microsomal stability in mouse liver microsomes assessed as half life. The data set is classed as ADME, Microsome. For orientation: Microsomes from liver hold many membrane-bound enzymes, among them those of drug oxidation.
The target of data set [10] is T2, P2Y purinoceptor 14 (Mus musculus, UniProt Q9ESG6).
T2 sequence (Q9ESG6 whole entry): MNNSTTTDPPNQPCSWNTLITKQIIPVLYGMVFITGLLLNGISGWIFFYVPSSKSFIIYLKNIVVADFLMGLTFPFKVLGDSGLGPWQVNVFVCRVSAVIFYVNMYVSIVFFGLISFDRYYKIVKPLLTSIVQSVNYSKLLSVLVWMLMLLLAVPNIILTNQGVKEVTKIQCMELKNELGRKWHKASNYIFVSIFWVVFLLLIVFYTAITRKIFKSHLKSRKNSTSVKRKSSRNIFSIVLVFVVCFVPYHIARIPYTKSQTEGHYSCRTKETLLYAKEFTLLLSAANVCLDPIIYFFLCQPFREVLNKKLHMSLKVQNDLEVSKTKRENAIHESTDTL
Nature of the data set: Displacement of fluorescent tracer 4-(4-(1-(4-(1-(6-(3-carboxylato-4-(3-iminio-3H-xanthen-9-yl)benzamido)hexyl)-4,5-dihydro-1H-pyrrol-3-yl)butyl)piperidin-1-ium-4-yl)phenyl)-7-(4-(trifluoromethyl)phenyl)-2-naphthoate from mouse P2Y14R stably expressed in human HEK293 cells by flow cytometry. The data set is classed as cell-based. In outline:
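Whole-cell competitive binding: CHO cells expressing hP2Y14R (or HEK-293 cells expressing mP2Y14R) incubated with AlexaFluor488-labelled antagonist tracer at 20 nM. […] Ki derived by dividing IC50 by 1.72.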

A short description of data set [11]: Acute toxicity in Wistar rat assessed as morbidity at 0.5 mg/kg, iv and measured upto 24 hrs. The class given is organism-based. Particulars: in vivo. In outline: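 Male Wistar rats; single dose at 1, 3 or 10 mg/kg i.p., or 0.5 mg/kg i.v. Animals were watched for mortality and morbidity over the experimental period, in the course of a plasma pharmacokinetic study.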

The target in the next data set is T3, Cytochrome P450 1A2 (Homo sapiens, UniProt P05177).
T3 sequence (P05177 whole entry): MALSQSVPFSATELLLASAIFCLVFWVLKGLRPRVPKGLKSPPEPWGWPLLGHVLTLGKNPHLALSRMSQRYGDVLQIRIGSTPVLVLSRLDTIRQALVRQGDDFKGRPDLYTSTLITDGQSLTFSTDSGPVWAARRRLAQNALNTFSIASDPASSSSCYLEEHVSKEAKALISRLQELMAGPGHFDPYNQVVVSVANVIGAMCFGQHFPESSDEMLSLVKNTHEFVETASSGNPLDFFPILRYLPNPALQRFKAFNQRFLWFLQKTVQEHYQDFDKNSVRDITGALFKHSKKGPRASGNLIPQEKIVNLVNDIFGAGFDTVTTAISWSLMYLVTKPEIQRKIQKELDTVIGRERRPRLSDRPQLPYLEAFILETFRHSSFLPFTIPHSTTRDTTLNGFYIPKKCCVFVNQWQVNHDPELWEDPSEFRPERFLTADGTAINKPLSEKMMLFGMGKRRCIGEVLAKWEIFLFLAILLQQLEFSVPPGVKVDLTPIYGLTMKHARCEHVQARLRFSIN
The data set is described as follows: Inhibition of CYP1A2 (unknown origin). The data set is classed as ADME.

For data set [12], the system named is Mus musculus. The data set is described as follows: Protection against cardiac ischemia/reperfusion induced C57BL/6J mouse injury model assessed as reduction in infarct size at 2 mg/kg, sc prior to 0.5 hrs of myocardial ischemia and 48 h of reperfusion (Rvb= 26.4%). The class given is functional. More on the design: scale not given: the % may be the effect or the level left. The settings on record: time 48.5 hrs.

The next data set deals with Cytochrome P450 2C9 (Homo sapiens, UniProt P11712). The data set is described as follows: Inhibition of CYP2C9 (unknown origin). The class given is ADME.
Chain of Cytochrome P450 2C9 (P11712 whole entry): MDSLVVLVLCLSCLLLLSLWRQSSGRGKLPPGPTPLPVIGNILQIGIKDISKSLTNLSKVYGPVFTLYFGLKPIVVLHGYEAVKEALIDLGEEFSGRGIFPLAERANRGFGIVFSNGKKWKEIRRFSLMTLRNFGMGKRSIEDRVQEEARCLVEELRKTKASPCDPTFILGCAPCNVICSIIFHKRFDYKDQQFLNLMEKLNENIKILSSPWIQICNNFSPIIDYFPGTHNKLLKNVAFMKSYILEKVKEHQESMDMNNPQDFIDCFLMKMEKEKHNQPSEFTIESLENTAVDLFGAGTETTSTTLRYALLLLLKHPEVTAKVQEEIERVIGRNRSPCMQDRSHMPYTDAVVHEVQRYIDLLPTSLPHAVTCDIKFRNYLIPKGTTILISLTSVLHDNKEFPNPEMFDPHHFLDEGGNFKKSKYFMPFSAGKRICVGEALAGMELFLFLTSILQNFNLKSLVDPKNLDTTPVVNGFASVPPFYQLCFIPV

The source made the active and inactive calls.

Chain of Cytochrome P450 2D6 (P10635 whole entry): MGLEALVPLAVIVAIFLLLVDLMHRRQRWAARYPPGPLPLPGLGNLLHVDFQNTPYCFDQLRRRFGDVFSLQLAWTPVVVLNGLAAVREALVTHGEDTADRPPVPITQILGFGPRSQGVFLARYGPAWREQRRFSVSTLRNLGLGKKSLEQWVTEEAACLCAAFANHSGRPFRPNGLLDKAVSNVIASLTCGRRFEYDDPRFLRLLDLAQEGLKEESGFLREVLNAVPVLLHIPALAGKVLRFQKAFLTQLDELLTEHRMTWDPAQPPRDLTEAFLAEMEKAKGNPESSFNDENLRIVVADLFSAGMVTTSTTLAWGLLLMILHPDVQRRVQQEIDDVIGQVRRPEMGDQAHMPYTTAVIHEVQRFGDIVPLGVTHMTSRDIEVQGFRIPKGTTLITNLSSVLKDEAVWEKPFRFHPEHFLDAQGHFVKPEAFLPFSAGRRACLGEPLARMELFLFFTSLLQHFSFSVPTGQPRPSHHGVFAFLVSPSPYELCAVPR
Chain of Voltage-gated inwardly rectifying potassium channel KCNH2 (Q12809 whole entry): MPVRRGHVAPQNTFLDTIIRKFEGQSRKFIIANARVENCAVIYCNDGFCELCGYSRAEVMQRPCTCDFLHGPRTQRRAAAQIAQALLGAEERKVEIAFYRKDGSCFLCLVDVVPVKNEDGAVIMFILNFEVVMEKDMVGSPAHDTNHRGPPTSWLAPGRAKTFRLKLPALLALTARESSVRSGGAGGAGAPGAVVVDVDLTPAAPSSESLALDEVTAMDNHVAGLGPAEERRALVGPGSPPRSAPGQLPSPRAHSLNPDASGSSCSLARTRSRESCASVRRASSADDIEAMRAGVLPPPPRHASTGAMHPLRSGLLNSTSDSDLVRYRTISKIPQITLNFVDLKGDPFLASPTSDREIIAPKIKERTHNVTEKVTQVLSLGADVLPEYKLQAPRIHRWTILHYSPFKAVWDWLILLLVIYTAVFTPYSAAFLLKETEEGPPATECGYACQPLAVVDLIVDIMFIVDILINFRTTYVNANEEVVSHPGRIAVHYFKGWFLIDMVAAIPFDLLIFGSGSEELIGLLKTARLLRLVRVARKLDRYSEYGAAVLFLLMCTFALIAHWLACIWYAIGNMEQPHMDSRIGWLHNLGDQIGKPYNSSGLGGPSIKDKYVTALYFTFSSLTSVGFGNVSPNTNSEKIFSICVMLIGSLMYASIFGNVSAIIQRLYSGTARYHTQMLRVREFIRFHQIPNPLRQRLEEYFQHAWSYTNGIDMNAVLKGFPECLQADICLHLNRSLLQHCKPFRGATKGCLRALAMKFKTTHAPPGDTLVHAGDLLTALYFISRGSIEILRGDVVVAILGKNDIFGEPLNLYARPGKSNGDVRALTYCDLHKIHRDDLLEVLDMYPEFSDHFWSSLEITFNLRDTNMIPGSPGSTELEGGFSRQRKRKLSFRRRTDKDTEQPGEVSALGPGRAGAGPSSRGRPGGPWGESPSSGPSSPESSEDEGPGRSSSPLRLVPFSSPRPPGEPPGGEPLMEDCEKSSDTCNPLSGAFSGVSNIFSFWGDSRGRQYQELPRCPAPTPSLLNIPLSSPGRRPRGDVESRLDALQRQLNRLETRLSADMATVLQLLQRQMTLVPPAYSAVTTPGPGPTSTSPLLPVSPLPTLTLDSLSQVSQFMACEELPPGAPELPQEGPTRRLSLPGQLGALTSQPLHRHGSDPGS

By IC50 is commonly meant the point on the concentration scale where inhibition reaches its midpoint. Regarding `O=C(O)c1cc(-c2ccc([C@]3(O)[C@@H]4CNC[C@H]3C4)cc2)c2ccc(-c3ccc(C(F)(F)F)cc3)cc2c1`, the IC50 was > 30 µM on Cytochrome P450 2D6; 32.6 µM with HepG2; 0.00592 µM on P2Y purinoceptor 14 [5]; > 30 µM in [6]; > 30 µM on Cytochrome P450 2C19; 0.0048 µM on P2Y purinoceptor 14 [10]. In addition, the IC50 on Cytochrome P450 1A2 and on Cytochrome P450 2C9 was > 30 µM in each case. Further, the PPB is on record as 99.3% in [1] and 99.48% in [7]. Further, the t1/2 in data set [2] was 5.7 h; in data set [9], 5.92 h. Besides, the outcome in the data set with Mus musculus [3] and with Mus musculus [8] was Active. For the same molecule, the Stability in data set [4] is 91.1%. Further, the Activity result is given as “Non-Toxic” in data set [11] and 31.8% with Mus musculus [12].

For the origin of these results see ChEMBL document CHEMBL5331128, “Alicyclic Ring Size Variation of 4-Phenyl-2-naphthoic Acid Derivatives as P2Y14 Receptor Antagonists” (J Med Chem, 2023).
